# In publication PMC5198968 (Cancer Science, 2016):
# “Also recorded” adds a separate entry of the source.
# Legend:
# [1] = tested on: Japanese patients with advanced hepatocellular carcinoma; experiment: Phase I dose escalation: dose-limiting toxicities and maximum tolerated dose; assay type: in vivo, human
# Summary of the method: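 Doses started at 150 mg b.i.d. (group I) or 100 mg b.i.d. (group II) and escalated to 200 mg, with 3–9 patients per level. DLTs were drug-related AEs in cycle 1: grade 4 neutropenia lasting ≥8 days, febrile neutropenia or thrombocytopenia, most non-hematological grade ≥3 events, or defined liver-enzyme or bilirubin rises. Escalation required DLT incidence <33.3% (0/3, 1/6, 2/9). Twelve patients were added at the MTD.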
# [2] = Pharmacokinetics in plasma and urine; assay type: in vivo, human; settings: for half-life: human, plasma, oral, t ½,ss, gMean (gCV%)
# Summary of the method: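 Oral dosing twice daily, at 100, 150 or 200 mg depending on group. Blood was drawn predose and 1, 2, 3, 4, 6, 8, 10 and 24 h postdose on cycle 1 day 15, plus predose and 2 h postdose on cycle 2 days 1 and 15. Urine was collected over 24 h on cycle 1 day 15 and stored at −20°C or below. Analysis was by LC-MS/MS, with non-compartmental parameters, in treated patients with an evaluable PK end-point.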
# [3] = tested on: Japanese patients with advanced hepatocellular carcinoma; experiment: Efficacy: tumor response; assay type: in vivo, human
# [4] = tested on: patients with advanced solid tumors; settings: phase I studies in advanced solid tumors; cited from earlier work
# [5] = 200 mg b.i.d., expansion cohort
# [6] = dose-normalized AUC at steady state
structure (smiles),measurement,setting,value
COC(=O)c1ccc2c(c1)NC(=O)/C2=C(\Nc1ccc(N(C)C(=O)CN2CCN(C)CC2)cc1)c1ccccc1 [nintedanib],DLT of grade 3 diarrhea,[1]; [5],one patient in group I
same,DLT of grade 3 drug-induced liver injury,[1]; [5],one patient in each group
same,Patients who experienced a DLT,"[1]; 200 mg b.i.d., including expansion cohort, of 19 patients",three
same,Maximum tolerated dose (MTD),"[1]; both groups (mild and moderate liver impairment), oral, 28-day cycles",200 mg b.i.d.
same,DLT during the MTD period (cycle 1),"[1]; group I (150, 200 mg b.i.d.) and group II (100, 150, 200 mg b.i.d.), dose escalation",No dose‐limiting toxicities were reported; also recorded: No patient experienced a DLT
same,Time at which plasma concentrations reached their maximum,[2]; after multiple oral dose administration at steady state,3 to 4 h
same,"Correlation between nintedanib exposure (AUCτ,ss,norm) and AST or ALT levels",[2]; days 1–22 of cycle 1,no clear correlation
same,"Increase in AUCτ,ss,norm, Child–Pugh score 7 versus score 5 or 6",[2]; [6],37%
same,"Increase in AUCτ,ss,norm, group II versus group I",[2]; [6],26%
same,half-life,"[2]; 100 mg, Group II (moderate liver impairment), 100 mg b.i.d., n = 2, steady state",2500 min
same,half-life,"[2]; 150 mg, Group I (mild liver impairment), 150 mg b.i.d., n = 3, steady state",1420 min
same,half-life,"[2]; 150 mg, Group II (moderate liver impairment), 150 mg b.i.d., n = 3, steady state",876 min
same,half-life,"[2]; 200 mg, Group I (mild liver impairment), 200 mg b.i.d., n = 9, steady state",996 min
same,half-life,"[2]; 200 mg, Group II (moderate liver impairment), 200 mg b.i.d. (n = 7), steady state",1060 min
same,Administered dose recovered in the urine,[2]; over 24 hours after dosing at steady state,0.49–0.66%
same,"AUCτ,ss of individual patients with high exposure","[2]; two patients in group I, 200 mg b.i.d. cohort",5700 ng·h/mL
same,"Objective tumor response (RECIST 1.0, investigator assessment)",[3]; both groups,no complete or partial responses
same,Stable disease,[3]; group I (12 patients; 10 treated at the MTD),75.0%
same,Patients with response by AFP (decline from baseline of >20% in AFP levels),"[3]; group I, nine patients (56.3%) evaluable",three
same,Patients who had progressed at the time of analysis,"[3]; group I, of 16 patients",15 patients
same,Median time to progression (TTP),"[3]; group I, overall, 95% CI 1.05–5.52",2.8 months
same,Median time to progression (TTP),"[3]; group I, prior sorafenib treatment, 95% CI 1.05–5.68",2.8 months
same,Median time to progression (TTP),"[3]; group I, treated at the MTD of 200 mg b.i.d., 95% CI 1.05–5.52",2.8 months
same,Patients who had progressed at the time of analysis,"[3]; group II, all patients",14 patients
same,Patients with response by AFP,"[3]; group II, nine patients (64.3%) evaluable",three
same,Median time to progression (TTP),"[3]; group II, overall, 95% CI 0.95–6.70",3.2 months
same,Median time to progression (TTP),"[3]; group II, prior sorafenib treatment, 95% CI 0.95–6.70",2.8 months
same,Median time to progression (TTP),"[3]; group II, treated at the MTD of 200 mg b.i.d., 95% CI 0.95–5.62",2.8 months
same,Computed tomography finding in metastatic lymph node lesions,"[3]; one patient of group I, after 1 month of nintedanib treatment",tumor necrosis
same,Stable disease,[3]; patients in each group,> 75%
same,Primary DLT,[4],elevated liver enzymes
